# This is a sample that favours compounds with a hit; in the whole collection about 1.3% have one here.
# NSD2 inh: NSD2 histone methyltransferase inhibitors, primary screen, biochemical, AlphaScreen, single concentration, set 2 | NSD2 peptide methylation, 120 min | 0.54% of 310,000 active | Histone-lysine N-methyltransferase NSD2 (Homo sapiens), O96028 | inhibition, % at 12.5 µM | AID 743445, 2014; in the data active means inhibition above about 50%
# TDP2 absorb: human TDP2 enzyme inhibitors, primary screen, biochemical, epi absorbance, recombinant enzyme | inhibition, % at 12.8 µM | Tyrosyl-DNA phosphodiesterase 2 (Homo sapiens), O95551 | 0.34% of 370,000 active | T5PNP hydrolysis, p-nitrophenol absorbance 415 nm;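 active means inhibition above the mean of all tested compounds plus 3 SD, set per campaign, cut at about 25% in these data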
# Target sequence (O95551 whole entry, looked up): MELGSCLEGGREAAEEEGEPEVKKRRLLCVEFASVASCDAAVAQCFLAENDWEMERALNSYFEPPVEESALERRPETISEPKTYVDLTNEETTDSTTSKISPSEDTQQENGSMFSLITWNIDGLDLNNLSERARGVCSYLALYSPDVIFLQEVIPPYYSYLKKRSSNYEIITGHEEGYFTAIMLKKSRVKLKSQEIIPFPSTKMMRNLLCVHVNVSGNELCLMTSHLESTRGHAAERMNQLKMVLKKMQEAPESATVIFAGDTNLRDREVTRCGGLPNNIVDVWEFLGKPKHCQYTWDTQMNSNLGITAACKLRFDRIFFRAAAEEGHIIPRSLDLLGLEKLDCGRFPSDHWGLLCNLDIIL
#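 Evaluation: % inhibition relative to enzyme-containing and enzyme-free wells. Material: recombinant human TDP2. Benchmarks: enzyme-free and DMSO wells. Timing: enzyme reaction with compound for 2 h at 37 °C. Compound dosing: 12.8 µM only. Measured by: p-Nitrophenol epi absorbance. Reagent: T5PNP substrate at 5 mM, a TopII-DNA adduct mimic. Replication: single well per compound.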
# LEDGF integ inh: blockers of LEDGF/p75-dependent integrase strand transfer – biochemical, TR-FRET, high throughput, primary screen; inhibition, % at 3.7 µM; TR-FRET IN-LEDGF/p75 DNA integration, Eu/Cy5; 0.64% of 370,000 active;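 active means inhibition above the screen-wide mean plus 3 SD, cut at about 13% in these data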;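 further: signal is the Cy5 over europium emission ratio at 671 and 618 nm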
# CASP6 VEID inh: human caspase-6 inhibitors, primary screen, biochemical, VEID-R110 fluorescence, single point, set 2; 0.53% of 350,000 active; AID 686996, 2013; inhibition, % at 12.5 µM; purified caspase-6, Z-VEID-R110 cleavage fluorescence;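 active means mean inhibition across replicates at least about 35%, with every replicate also reaching that limit, limit read from the data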
# Target sequence (P55212 24-179 limits assumed): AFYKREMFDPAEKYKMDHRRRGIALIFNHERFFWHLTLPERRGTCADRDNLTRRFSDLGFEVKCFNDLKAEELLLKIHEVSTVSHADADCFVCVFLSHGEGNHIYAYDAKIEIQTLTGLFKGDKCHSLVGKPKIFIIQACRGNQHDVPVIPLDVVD
# Target sequence (P55212 194-293 limits assumed): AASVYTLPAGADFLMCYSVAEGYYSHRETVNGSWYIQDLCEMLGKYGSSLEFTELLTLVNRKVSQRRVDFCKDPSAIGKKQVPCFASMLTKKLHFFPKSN
# UCH37 DUB inh: inhibitors of human UCH37 deubiquitinase, primary screen, biochemical, Ub-AMC cleavage, fluorescence. Ubiquitin carboxyl-terminal hydrolase isozyme L5 (Homo sapiens), Q9Y5K5. purified proteasome/UCH37. inhibition, % (no concentration beside the values). 0.33% of 330,000 active;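 active means mean inhibition over replicate wells above about 20%, limit read from the data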
#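 Reagent: Ub-AMC substrate; assay system: Proteasome-associated human UCH37 deubiquitinase; controls: no-proteasome and no-compound wells; read-out: % inhibition of Ub-AMC cleavage fluorescence; timing: 30 min preincubation with enzyme, 25 min cleavage at room temperature; signal: AMC fluorescence from Ub-AMC cleavage, excitation 355 nm, emission 460 nm; buffer or medium: Tris-HCl pH 7.4 plus ovalbumin, ATP-MgCl2, DTT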
# A number is an active result; – = inactive; · = not tested or not shown.
SMILES,NSD2 inh,TDP2 absorb,LEDGF integ inh,CASP6 VEID inh,UCH37 DUB inh
CC(=NNC(=O)c1ccc(N2CCCC2=O)cc1)c1ccc(O)cc1O,·,·,·,·,–
Cc1ccc(NC(=S)N2CCC(NC(=O)c3ccc(C)cc3)CC2)cc1,·,–,–,–,–
O=C(CSCCc1ccccn1)Nc1cccnc1,–,–,–,·,23
COC(=O)c1ccccc1CSc1nsc(/C=C/N(C)C)c1C#N,–,·,·,37,–
CC1=CCC(C(C)(C)NC(=O)c2ccccc2)CC1=NO (configuration not stated),·,·,·,·,–
COc1ccc(C=NNc2cc(N3CCOCC3)nc(C)n2)c(OC)c1,·,·,·,·,–
O=C(O)/C(=C\c1cccc([N+](=O)[O-])c1)c1ccc(S(=O)(=O)N2CCCCC2)s1,–,–,–,40.8,–
Nc1nc(NC(=O)c2ccc(F)cc2)ns1,·,–,–,–,27.2
COc1ccc(NC(=O)CSCCc2ccccn2)cc1OC,–,–,–,–,–
CCC(C)N1CC(C(=O)O)CC1=O (configuration not stated),–,–,–,·,–
CC(C(=O)NC1CC(C)(C)NC(C)(C)C1)c1ccc([N+](=O)[O-])cc1 (configuration not stated),–,–,–,–,–
Cc1ccc(C=NN=Cc2ccc(C)s2)s1,·,·,·,·,–
O=C(COc1ccc(S(=O)(=O)NC2CCCCC2)cc1Cl)NCc1ccc2c(c1)OCO2,–,–,–,40,–
O=Cc1ccc(N2Cc3ccccc3C2)cc1,–,–,17.6,–,–
O=C(NN=C/C=C/c1ccco1)c1cnccn1,·,·,·,·,25
CSc1ccc(C(=O)C2CCCN(C(=O)c3cccnc3SC)C2)cc1 (configuration not stated),–,–,–,–,–
CCCC[C@H](CC(=O)c1ccccc1)[C@@H](OC(C)=O)C(=O)Oc1c(C(C)C)cccc1C(C)C,·,–,–,·,25
CON=C/C(C#N)=C/c1cc(C(=O)c2ccc(F)cc2)cn1C,·,·,·,·,–
O=C(O)c1cc(N2N=C(C(F)(F)F)/C(=C/C=C/c3ccco3)C2=O)ccc1Cl,·,–,82.4,95.4,21.3
Nc1nonc1-n1nnc(C(=O)NN=Cc2cccc(F)c2)c1CN1CCCCCC1,·,·,·,·,–
COc1cccc(/C=N/Nc2nc(C)cc(=O)[nH]2)c1OC,–,–,–,41.7,·
COc1ccc2c([N+](=O)[O-])c(Cl)[nH]c2c1,·,–,–,62.7,–
Cc1cc(Cl)ccc1OCC(=O)OCC(=O)NCCNC(=O)COC(=O)COc1ccc(Cl)cc1C,–,–,20,–,·
O=C(O)C1C=Cc2ccccc2N1C(=O)c1ccccc1 (configuration not stated) (tested in a mixture with another compound),–,–,–,39,·
COc1ccc2c(c1)c(=O)oc1c(C)c(OC(C)C(=O)N[C@@H](Cc3c[nH]c4ccc(O)cc34)C(=O)O)ccc12 (some centres not stated),·,–,–,39,–
SMILES,NSD2 inh,TDP2 absorb,LEDGF integ inh,CASP6 VEID inh,UCH37 DUB inh
Cc1ccc(C=NNc2nncn2N)cc1,·,·,·,·,–
C/C=C(\C)C(=O)OC1CC(C)(C)C[C@H]2C3=CC[C@@H]4[C@@]5(C)CCC(O[C@@H]6O[C@@H](C(=O)O)[C@@H](O)C(O[C@@H]7OC[C@H](O)[C@@H](O)[C@@H]7O[C@@H]7OC(CO)C(O)[C@@H](O)[C@@H]7O)C6O[C@@H]6OC(CO)C(O)C(O)C6O)[C@@](C)(CO)[C@@H]5CC[C@]4(C)[C@]3(C)CC(O)[C@@]12CO (some centres not stated),·,–,26,58,–
O=c1c2cc([N+](=O)[O-])cc([N+](=O)[O-])c2[nH]n1-c1ccccc1,–,–,–,–,–
C=CCN1C(=O)C(Cc2cccc(Cl)c2)SC1=NN=Cc1ccco1 (configuration not stated),·,·,·,·,–
CN(C)c1ccc(C(=O)c2ccccc2C(=O)O)c(O)c1,–,–,–,·,23
COc1cccc(C=NNC(=O)CCc2c(C)n[nH]c2C)c1,·,·,·,·,29
N#CC1=C(N)Oc2n[nH]c(-c3cccs3)c2C1c1ccoc1 (configuration not stated),–,–,–,·,–
CCOc1ccc2nc(N3C(=O)C(O)=C(C(=O)c4ccco4)C3c3ccco3)sc2c1 (configuration not stated),–,–,17.9,36.0,–
O=C(NN=Cc1ccccn1)c1ccc(Br)o1,·,·,·,·,–
CNC(=O)c1cc(Oc2ccc(NC(=O)Nc3ccc(Cl)c(C(F)(F)F)c3)cc2)ccn1,·,–,–,–,31.2
CCc1ccc(S(=O)(=O)/N=C2\C=C(Nc3ccc(C(=O)O)cc3)C(=O)c3ccccc32)cc1,·,72,29,97,·
Cc1ccccc1N(CC(=O)Nc1ccc(F)cc1)S(C)(=O)=O,–,–,–,·,–
CCOC(=O)/C(C#N)=C1/C=CN(c2ccc(C)cc2)C=N1,–,–,–,·,–
Cc1cc(C(=NO)C(C)(C)NO)ccc1Cl,·,·,·,·,–
CN(CC(=O)Nc1ccc(OC(F)(F)F)cc1)C(=O)c1ccccc1SCC(=O)N1CCCC1,–,–,–,81,–
C/C(=N\NC(=O)c1ccccc1O)C1C(=O)c2ccccc2C1=O,–,–,–,·,·
CC1CCN(CC(=O)Nc2ccc(S(=O)(=O)N3CCCC(C)C3)cc2)CC1 (configuration not stated),–,–,–,–,–
CCCOc1ccc(-c2c(C(=O)NN=Cc3ccc(C)o3)nnn2-c2nonc2N)cc1,·,·,·,·,–
O=C1CS/C(=N\N=C\c2ccco2)N1c1ccccc1,–,–,–,57,·
CCCCOC(=O)/C=C\C(=O)OCCCC,·,–,–,–,–
CCOc1cc(C=NNC(=O)CSc2nncn2C)ccc1OC(=O)c1ccc(Cl)cc1,·,·,·,·,–
Cc1ccccc1C(=O)ON=C(N)c1cccc([N+](=O)[O-])c1,·,·,·,·,–
COc1ccccc1NC(=O)COC(=O)c1cc2c(s1)CCC2,–,–,–,64,–
Cc1cc(C)c2nc(N3C(=O)C(O)=C(C(=O)c4ccco4)C3c3ccco3)sc2c1 (configuration not stated),–,–,–,68.3,·
CCOC(=O)Cc1csc(NN=Cc2ccc(C(F)(F)F)cc2)n1,·,·,·,·,–
CCOC(=O)/C(C#N)=C1/C=CN(Cc2ccccc2)C=N1,–,–,–,·,–
